# PMI activator – phosphomannose isomerase (human) activation. P34949. purified human PMI, coupled resazurin fluorescence, 20 min; stronger effect = higher value; 1 = vehicle control, 0 substrate-free wells. activation factor at 20 µM. actives 0.005% (n = 190,000). AID 1214;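 active = activation factor of 2 or more at 20 µM, relative to plate controls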
# Target sequence (P34949 whole entry, looked up): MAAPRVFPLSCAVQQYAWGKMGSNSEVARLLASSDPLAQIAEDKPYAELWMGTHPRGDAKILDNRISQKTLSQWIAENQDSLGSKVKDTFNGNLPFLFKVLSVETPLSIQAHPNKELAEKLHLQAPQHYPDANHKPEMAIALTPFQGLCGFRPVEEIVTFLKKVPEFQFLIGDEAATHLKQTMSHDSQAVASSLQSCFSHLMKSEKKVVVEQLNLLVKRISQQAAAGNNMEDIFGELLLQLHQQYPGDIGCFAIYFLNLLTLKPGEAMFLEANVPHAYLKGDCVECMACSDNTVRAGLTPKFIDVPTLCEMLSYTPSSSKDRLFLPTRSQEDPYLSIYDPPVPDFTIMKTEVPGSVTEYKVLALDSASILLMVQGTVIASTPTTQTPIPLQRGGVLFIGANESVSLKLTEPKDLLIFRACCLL
# Diaphorase act – diaphorase activation or chemical reduction counter-screen | activation factor at 20 µM | AID 1229 | Diaphorase/resazurin coupled assay, resorufin fluorescence, 16 min; stronger effect = higher value; 1 = vehicle wells, 0 = NADH-free wells | actives 0.005% (n = 190,000);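 active = diaphorase activity raised at least twofold by the compound at 20 µM; inactive = activation factor below 2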
#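 test system = bacterial diaphorase enzyme (C. kluyveri) | quantity = enzyme 0.07 U/mL final | reagent = NADH substrate 0.114 mM plus resazurin dye 0.1 mM, final | incubation = 16 min enzyme reaction, ambient temperature | buffer or medium = HEPES pH 7.4 buffer with MgCl2 and Tween 20 | signal = fluorescence of resorufin, 544 nm excitation, 590 nm emission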
# Lmaj promast – Leishmania major promastigote growth inhibition. Leishmania major promastigotes, resazurin fluorescence viability. inhibition, % at 10 µM. actives 9% (n = 200,000); in the data active = inhibition above about 50%;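 also: promastigotes grown with compound for 44 hours at 28 °C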
# PMI act hi M6P – PMI (human) activation, high substrate; P34949; coupled PMI enzyme assay, resazurin fluorescence, 20 min; stronger effect = higher value; 1 = untreated enzyme, 0 = substrate-free blank; activation factor at 20 µM; actives 0.34% (n = 190,000);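 active = activation factor of 2 or more at 20 µM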
#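 Test system: human phosphomannose isomerase with PGI, G6PDH, diaphorase coupling enzymes; amount: 15 ng/mL PMI; incubation: enzyme reaction with compound 20 min at room temperature; technique: resorufin fluorescence (Ex 544/Em 590 nm) from resazurin via diaphorase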
# WT yeast gro inh – growth inhibition of WT yeast, mitochondrial fusion screen. mitochondrial fusion phenotypic screen, WT strain. inhibition, % at 10 µM. actives 2.1% (n = 190,000). AID 1362; in the data active = inhibition above about 58%; tested in S. cerevisiae
# * = called active by the depositor; nt = no result given. An excerpt weighted towards active compounds, which were near 10% of everything screened.
SMILES,PMI activator,Diaphorase act,Lmaj promast,PMI act hi M6P,WT yeast gro inh
COCCNCCCOc1ccc(C)cc1Br,1,1.2,28.4,1.1,-17.6
CCc1ccc(C(=O)NN(C(=O)c2ccc(CC)cc2)C(C)(C)C)cc1,0.9,0.8,98.0*,0.9,23.0
COc1ccc(-n2c(N3CCN(C)CC3)nc3sc4c(c3c2=O)CCCCC4)cc1,0.8,0.9,99.5*,0.9,1.3
O=C(CSc1ccc(Cl)cc1)N1CCN(c2c(Cl)cccc2[N+](=O)[O-])CC1,0.7,0.7,64.8*,0.7,6.5
O=C(Nc1ccc2c(c1)OCO2)NC1CCN(Cc2ccccc2)CC1,1,1,77.9*,1,-5.5
CCOC(=O)C1(S(=O)(=O)c2ccccc2)CCN(Cc2ccc(Cl)cc2)CC1,1.1,1,18.8,1,-0.6
CN1C/C(=C/c2cccnc2)C(=O)/C(=C/c2cccnc2)C1,0.8,0.9,100.3*,0.8,-0.7
Fc1ccccc1OCCCN1CCOCC1,0.9,0.9,51.4*,1,8.1
Cc1ccc(Nc2nc(-c3ccc(O)c(O)c3)cs2)nc1,0.3,0.2,98.7*,0.5,12.4
CCCC[C@@H]1CNC(=S)N1CCCC,1,1,-2.4,1.1,8.3
Cc1cc(-n2c(C)cc(C(=O)CCl)c2C)no1,1.2,0.9,100.6*,1,-23.7
CCOC(=O)c1c(C)n(C)c2ccc(OCC(O)CN3C(=O)c4ccccc4S3(=O)=O)cc12 (stereo not drawn),0.8,0.7,-3.9,0.8,-11.9
COc1cc(-c2nc3cccc(C)n3c2NCC2CCCO2)ccc1O (stereo not drawn),1.1,1.1,5.3,0.7,-6.1
Cc1ccc(S(=O)(=O)NCc2ccc(/C=C(/C#N)C(=O)NCc3ccccc3)o2)cc1,0.4,0.8,70.4*,0.9,-15.8
CCN1CCN(c2cc(N3CCc4ccccc4C3)c(F)cc2[N+](=O)[O-])CC1,1,0.8,60.5*,0.9,81.5*
CCSC1=NC(C)(C)C=C(C)N1,1,0.8,-3.9,1,-4.7
O=C1c2ccccc2NC(c2ccc(-c3cccc([N+](=O)[O-])c3)o2)N1O (stereo not drawn),1.1,0.9,81.6*,1.2,-11.0
COc1ccccc1NC(=O)CSC1=NCCN1,1,0.9,-2.8,1,-9.8
COCCOC(=O)C1=C(C)NC(C)=C(C(=O)OC(C)C)C1c1cccc([N+](=O)[O-])c1 (stereo not drawn),1,0.8,66.2*,1,10.7
COc1ccc(Oc2coc3c(CN4CCOCC4)c(O)ccc3c2=O)cc1,0.9,0.9,-5.1,1,-21.7
CCOC(=O)C1=C(C)Nc2ccccc2N=C1NC(=O)Cc1ccc(OC)cc1,1,1,0.9,1,-12.8
CC(C)CNC(=O)c1ccc(NC(=O)c2cccs2)cc1,1,0.8,52.4*,0.8,-4.1
O=C(O)C1CC=CCC1C(=O)N1CCN(c2nc(-c3ccccc3)c3ccccc3n2)CC1 (stereo not drawn),0.9,0.9,20.1,0.9,-4.3
CCOC(=O)C1=C(C)NC(SCC(N)=O)=C(C#N)C1c1cccs1 (stereo not drawn),1,1.1,2.0,1.2,-6.5
Cc1ccccc1-c1nc(CN(C)C(C)c2ccon2)c(C)o1 (stereo not drawn),0.9,0.9,-0.1,0.9,-11.5
CCN(CC)S(=O)(=O)c1cc(Cl)ccc1OC,1.1,1.1,0.0,1,1.3
CCCNC(=S)Nc1ccc2nc(-c3ccccn3)c(-c3ccccn3)nc2c1,0.7,0.5,-1.8,1.1,72.1*
O=C(CN1CCOCC1)N1CCN(c2ccc3ccccc3n2)CC1,1.1,0.9,-7.3,1.1,7.3
OCCC1CN(C2CCN(c3ccccc3)CC2)CCN1Cc1ccc(F)c(F)c1 (stereo not drawn),0.8,0.8,92.9*,0.8,3.3
